Published values of several laboratories.
Compare with care: the assays were run in different laboratories.

SMILES	target or system	test	system	conditions	measurement	result
O=C1[O][Pt]2([NH][C@@H]3CCCC[C@H]3[NH]2)[O]C1=O (relative stereo)	–	–	cynomolgus monkey, plasma	oral, 10 mg/kg	MRT	19.7 h
Cl.Cl.O=C(CCN1CCCCC1)c1ccc(-c2ccc(C(=O)CCN3CCCCC3)cc2)cc1	–	–	Sprague-Dawley rat, plasma	oral, 100 mg/kg	MRT(0-t)	12.2 h
Cc1ncc2n1-c1ccc(Cl)cc1C(c1ccccc1F)=NC2	–	–	human, plasma	intravenous, 3 µg, single dose	Tmax	0.0333 h
CC(Cc1ccccc1)NCCn1cnc2c1c(=O)n(C)c(=O)n2C (stereo not shown)	Voltage-gated inwardly rectifying potassium channel KCNH2 (KCNH2, Homo sapiens, UniProt Q12809)	ligand displacement, radioligand	–	10 µM	inhibition	-4%
C=C1CCC2C(C)(CO)C(=O)CCC2(C)C1C=CC1=CCOC1=O (stereo not shown)	UDP-glucuronosyltransferase 2B7 (UGT2B7, Homo sapiens, UniProt P16662)	enzyme activity, inhibitor	–	–	Ki	13.7 µM
CSCC[C@H](NC(=O)COCCOCCNC(=O)COCCOCCNC(=O)CC[C@H](NC(=O)CCCCCCCCCCCCCCCCC(=O)O)C(=O)O)C(=O)N[C@H]1CSSC[C@@H](C(=O)NCC(=O)N[C@@H](CO)C(=O)NCC(=O)N[C@@H](CO)C(=O)N[C@@H](CC(=O)O)C(=O)N[C@@H](Cc2ccc(O)cc2)C(=O)N[C@@H](CCCCN)C(=O)N[C@@H](CC(=O)O)C(=O)N[C@@H](CC(=O)O)C(=O)N[C@@H](CC(=O)O)C(=O)N[C@@H](CC(=O)O)C(=O)N[C@@H](CCCCN)C(N)=O)NC(=O)[C@H](Cc2ccccc2)NC(=O)[C@@H]2CCCN2C(=O)[C@H](Cc2c[nH]c3ccccc23)NC(=O)[C@H](CC(C)C)NC(=O)[C@H](CCSC)NC(=O)[C@H](Cc2c[nH]cn2)NC(=O)[C@H](Cc2ccccc2)NC(=O)[C@H](Cc2c[nH]cn2)NC(=O)[C@H]([C@@H](C)O)NC(=O)[C@H](Cc2ccccc2)NC1=O	–	–	male Sprague-Dawley rat, plasma	intravenous, 2 nmol/kg	MRT	13.7 h
COc1ccc(C[C@@H]2NC(=O)[C@H]([C@@H](C)O)NC(=O)[C@@H]3[C@@H]4CCN3C(=O)[C@@H]3Cc5cn(c6ccc(F)cc56)CCCCCCN(Cc5ccc(cc5)CCNC(=O)[C@]5(C)CCCN5C2=O)C(=O)CCC(=O)N[C@@H](C)C(=O)N[C@H](CNC(=O)CCCCC[N+](C)(C)C)C(=O)N[C@@H](Cc2cccc(c2)CNC(=O)CO4)C(=O)N3)cc1	–	–	human, plasma	oral, 200 mg, single dose	Tmax	14.5 h
N=C(N)NCCC[C@@H](NC(=O)[C@@H](N)Cc1ccccc1)C(=O)N[C@@H](Cc1ccccc1)C(=O)N[C@@H](CCCCN)C(N)=O	–	–	human, plasma	subcutaneous, 15 mg, patients	Tmax	0.75 h
CC(C)C[C@@H]1NC(=O)[C@H](CC(=O)O)NC(=O)[C@H](Cc2ccccc2)NC(=O)[C@H](Cc2c[nH]cn2)NC(=O)[C@H]([C@@H](C)O)NC(=O)[C@H](Cc2ccccc2)NC(=O)[C@@H](NC(=O)[C@H](C)NC(=O)COCCOCCNC(=O)COCCOCCNC(=O)CC[C@H](NC(=O)CCCCCCCCCCCCCCCCC(=O)O)C(=O)O)CSSC[C@@H](C(=O)O)NC(=O)[C@H](Cc2ccccc2)NC(=O)[C@@H]2CCCN2C(=O)[C@H](Cc2c[nH]c3ccccc23)NC(=O)[C@H](CC(C)C)NC1=O	–	–	male Sprague-Dawley rat, plasma	intravenous	MRT	5.42 h
CC(=C/C=C/C(C)=C/C(=O)O)/C=C1\CCCc2ccccc21	–	–	human, plasma	oral, 20 mg, single dose, fasted, healthy volunteers	Tmax	2.88 h
